The source made the active and inactive calls. The calls are words filed in the database; no cut-off is given here.

Among the data in ChEMBL document CHEMBL3351723, “New derivatives of lupane triterpenoids disturb breast cancer mitochondria and induce cell death” (Bioorg Med Chem, 2014) are Activity, TIME and inhibition values, retold here.

The subject of assay [1] is Liver microsome. Description: Effect on mitochondrial transmembrane potential in Wistar Han rat liver mitochondria energized with succinate assessed as mitochondrial transmembrane electropotential at 0.133 ug/mg of protein (reference value: 198.0 +/- 5.6 mV). Type of assay: functional.
Assay [2] concerns Liver mitochondria (Rattus norvegicus). Description: Effect on mitochondrial transmembrane potential in Wistar Han rat liver mitochondria energized with succinate assessed as time duration of lag phase at 0.333 ug/mg of protein (reference value: 40.5 +/- 4.5 sec).
For assay [3] the test system is unchanged. Description: Effect on mitochondrial transmembrane potential in Wistar Han rat liver mitochondria energized with succinate assessed as time duration of lag phase at 0.667 ug/mg of protein (reference value: 40.5 +/- 4.5 sec).
The next assay relates to Hs-578T. Description: Cytotoxicity against human Hs578T cells assessed as decrease in live cells at 1 ug/ml for 24 to 48 hrs by flow cytometry. It is filed as functional. Summed up: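 Hs578T seeded at 2.5×10^4 cells/ml, exposed to 1 μg/ml or DMSO for 24 and 48 h. Cells trypsinized and resuspended in HEPES-buffered saline with 15 mM glucose. Stained 15 min at 37°C with 1 μM ethidium homodimer and 0.1 μM calcein-AM. Green (calcein) and red (ethidium homodimer) signals read by flow cytometry. Mean ± SEM, 6 experiments.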

Assay [4] has as its system Liver microsome. Description: Effect on mitochondrial transmembrane potential in Wistar Han rat liver mitochondria energized with succinate assessed as ADP depolarization at 0.333 ug/mg of protein (reference value: 25.3 +/- 2.1 mV). It is filed as functional.
The next assay deals with MCF7. Description: Cytotoxicity against human MCF7 cells at 0.125 to 2 ug/ml after 1 to 5 days by sulforhodamine B assay. Type of assay: functional, cell-based. Summed up: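 Sulforhodamine B growth assay in high-glucose DMEM with 10% FBS. Cancer cells seeded at 1×10^4 cells/ml; compound (0.125–2 μg/ml) added 24 h after seeding and left for 1, 3 or 5 days. Cells fixed, total mass stained. Expressed as % of untreated cells at the same time point. Mean ± SEM, five independent experiments.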

Assay [5] has as its system Liver microsome. Description: Effect on mitochondrial transmembrane potential in Wistar Han rat liver mitochondria energized with succinate assessed as time duration of lag phase at 0.133 ug/mg of protein (reference value: 33.0 +/- 4.6 sec). It is filed as functional. An outline of the steps: (§1)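 Isolated male Wistar rat liver mitochondria (1.5 mg protein) in 125 mM sucrose, 65 mM KCl, 5 mM KH2PO4, 2.5 mM MgCl2, 5 mM HEPES pH 7.4, 30°C, with 3 μM TPP+. Compound added for 1 min, then 10 mM succinate plus 3 μM rotenone. State 3 started with ADP (83.3 nmol/mg protein). ΔΨ read with a TPP+-selective electrode and calculated by the Kamo equation without binding correction.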

Assay [6] relates to Liver microsome. Description: Effect on mitochondrial transmembrane potential in Wistar Han rat liver mitochondria energized with succinate assessed as ADP depolarization at 0.667 ug/mg of protein (reference value: 25.3 +/- 2.1 mV). Type of assay: functional.
Assay [7] relates to Liver microsome. Description: Effect on mitochondrial transmembrane potential in Wistar Han rat liver mitochondria energized with succinate assessed as time duration of lag phase at 0.067 ug/mg of protein (reference value: 82.8 +/- 23.5 sec). Type of assay: functional. Summed up:
as §1

Assay [8] has as its system Liver microsome. Description: Effect on mitochondrial transmembrane potential in Wistar Han rat liver mitochondria energized with succinate assessed as mitochondrial transmembrane electropotential at 0.133 ug/mg of protein (reference value: 216.0 +/- 7.4 mV). It is filed as functional.

For `C=C(C)[C@@H]1CC[C@]2(COC(=O)C(CC)[n+]3ccc(N(C)C)cc3)CC[C@]3(C)[C@H](CC[C@@H]4[C@@]5(C)CC[C@H](OC(=O)C(CC)[n+]6ccc(N(C)C)cc6)C(C)(C)[C@@H]5CC[C@]43C)[C@@H]12` (stereo not given in full), the Activity with Liver microsome [1] worked out at 197 mV. The TIME in [2] was 0.0121 h; in assay [3] it was 0.0117 h.
On to `C=C(C)[C@@H]1CC[C@]2(COC(=O)CC[n+]3ccc(N(C)C)cc3)CC[C@]3(C)[C@H](CC[C@@H]4[C@@]5(C)CC[C@H](OC(=O)CC[n+]6ccc(N(C)C)cc6)C(C)(C)[C@@H]5CC[C@]43C)[C@@H]12.[Cl-].[Cl-]`, for which the inhibition entry in the assay with Hs-578T and in the assay with MCF7 was “Active” each time. The Activity in the assay on Liver microsome [4] is 27.1 mV; in the assay with Liver microsome [6] it was 23.1 mV. In addition, in the assay on Liver microsome [5], the TIME is 0.00867 h.
Turning to `C=C(C)[C@@H]1CC[C@]2(COC(=O)C[n+]3ccc(N(C)C)cc3)CC[C@]3(C)[C@H](CC[C@@H]4[C@@]5(C)CC[C@H](OC(=O)C[n+]6ccc(N(C)C)cc6)C(C)(C)[C@@H]5CC[C@]43C)[C@@H]12.[Cl-].[Cl-]`, the TIME with Liver microsome [7] is 0.0219 h. The Activity in the assay on Liver microsome [8] was 212 mV.
